The text below walks through data of ChEMBL document CHEMBL1240487, “Discovery of a potent, selective, and orally bioavailable pyridinyl-pyrimidine phthalazine aurora kinase inhibitor” (J Med Chem, 2010).

One may read the IC50 as the concentration at which inhibition is half-maximal. The microsomal CLint is a measure of how fast metabolising enzymes remove a compound, apart from limits set by blood flow. A higher microsomal CLint goes with rapid turnover. The term solubility (thermodynamic) denotes solubility found after equilibrating the solid with the medium. For orientation: bioavailability means dose-corrected exposure relative to a reference, in per cent.

Converted amounts (≈) assume the structure as drawn. The source made the active and inactive calls. No cut-off for these calls is given here.

Data set [1] has as its target T1, Aurora kinase A/Targeting protein for Xklp2 (Homo sapiens, UniProt O14965).
T1 sequence (O14965 whole entry): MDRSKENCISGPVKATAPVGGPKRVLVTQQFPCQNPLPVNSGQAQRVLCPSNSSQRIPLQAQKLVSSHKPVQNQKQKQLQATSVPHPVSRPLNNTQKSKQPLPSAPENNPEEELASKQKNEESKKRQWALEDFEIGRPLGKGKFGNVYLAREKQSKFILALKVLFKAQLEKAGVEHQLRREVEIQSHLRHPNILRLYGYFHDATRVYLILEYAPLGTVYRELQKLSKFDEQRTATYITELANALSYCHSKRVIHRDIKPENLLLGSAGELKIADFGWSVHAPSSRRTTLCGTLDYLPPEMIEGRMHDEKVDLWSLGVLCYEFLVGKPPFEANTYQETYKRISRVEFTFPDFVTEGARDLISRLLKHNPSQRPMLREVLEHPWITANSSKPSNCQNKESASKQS
T1 sequence (Q9ULW0 whole entry): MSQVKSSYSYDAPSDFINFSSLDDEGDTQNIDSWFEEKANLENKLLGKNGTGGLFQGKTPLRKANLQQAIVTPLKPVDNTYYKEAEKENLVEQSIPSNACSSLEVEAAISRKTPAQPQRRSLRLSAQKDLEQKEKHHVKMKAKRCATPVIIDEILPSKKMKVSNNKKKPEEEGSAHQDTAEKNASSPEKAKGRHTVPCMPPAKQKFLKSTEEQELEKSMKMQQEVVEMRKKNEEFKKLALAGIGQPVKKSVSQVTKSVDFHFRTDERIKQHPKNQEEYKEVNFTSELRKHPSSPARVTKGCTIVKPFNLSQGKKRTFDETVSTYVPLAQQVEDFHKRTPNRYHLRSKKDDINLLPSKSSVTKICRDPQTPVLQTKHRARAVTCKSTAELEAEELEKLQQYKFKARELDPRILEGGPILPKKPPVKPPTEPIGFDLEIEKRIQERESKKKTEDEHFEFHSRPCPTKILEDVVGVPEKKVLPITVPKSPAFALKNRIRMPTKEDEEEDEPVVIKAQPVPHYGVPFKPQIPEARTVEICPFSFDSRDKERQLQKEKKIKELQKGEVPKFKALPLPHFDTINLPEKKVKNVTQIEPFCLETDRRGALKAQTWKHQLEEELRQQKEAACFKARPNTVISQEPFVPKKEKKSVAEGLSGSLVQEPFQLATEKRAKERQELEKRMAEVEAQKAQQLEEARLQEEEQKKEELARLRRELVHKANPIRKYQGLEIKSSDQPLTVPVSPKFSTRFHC
Nature of the data set: Inhibition of Aurora A/TPX2 (1-43) by HTRF assay. The class given is protein-complex assay. The essentials:
(§1)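 Enzyme inhibition was run with ATP at its Km for each kinase. Values are averages of at least two determinations.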

In data set [2] the target is T2, Aurora kinase B (Homo sapiens, UniProt Q96GD4). Nature of the data set: Inhibition of Aurora B by HTRF assay. The essentials:
as §1
In general terms: Time-resolved FRET reads energy transfer from a long-lived donor to a nearby acceptor.

Data set [3] addresses T2, Aurora kinase B. Put plainly: Inhibition of aurora B autophosphorylation in human HeLa cells at 1 uM after 3 hrs by Western blotting. On the technique in general: Immunoblotting shows a protein as a band on a membrane.
A short description of data set [4]: Intrinsic clearance in rat liver microsomes at 1 uM after up to 40 mins. The class given is ADME, Microsome. In general terms: Liver microsomes are a subcellular fraction often used to study metabolism.
A short description of data set [5]: Aqueous equilibrium solubility of the compound in 0.01N HCL. The class given is physicochemical.
Data set [6] is described as follows: Clearance in Sprague-Dawley rat at 0.5 mg/kg, iv and 2 mg/kg, po. The class given is ADME, organism-based. To be noted: in vivo.
A short description of data set [7]: Oral bioavailability in Sprague-Dawley rat at 2 mg/kg. The class given is ADME, organism-based. To be noted: in vivo.

T2 sequence (Q96GD4 whole entry): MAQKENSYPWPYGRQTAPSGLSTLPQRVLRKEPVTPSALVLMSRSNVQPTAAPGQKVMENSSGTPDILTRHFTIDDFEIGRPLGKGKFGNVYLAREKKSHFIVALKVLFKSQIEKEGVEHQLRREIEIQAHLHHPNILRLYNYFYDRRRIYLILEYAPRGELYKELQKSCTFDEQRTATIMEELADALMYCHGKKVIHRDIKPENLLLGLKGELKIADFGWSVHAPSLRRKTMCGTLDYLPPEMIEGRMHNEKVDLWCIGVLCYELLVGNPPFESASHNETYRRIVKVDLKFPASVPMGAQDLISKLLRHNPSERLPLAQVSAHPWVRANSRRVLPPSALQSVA

`CNc1nccc(-c2cccnc2Oc2ccc(NC(=O)c3ccccc3Cl)cc2C)n1`: the IC50 (in data set [1]; on Aurora kinase B [2]) was > 25000 nM in each case.
`CCN(CCCOc1ccc2c(Nc3cc(CC(=O)Nc4cccc(F)c4)[nH]n3)ncnc2c1)CCOP(=O)(O)O`: at Aurora kinase B [3], the result was Active.
As to `CNc1nccc(-c2cccnc2Oc2ccc(NC(=O)c3cccc(Cl)c3)cc2C)n1`, the IC50 in data set [1] is 1550 nM; at Aurora kinase B [2], 430 nM.
As for `CNc1nccc(-c2cccnc2Oc2ccc(NC(=O)c3ccccc3Nc3ccccc3)cc2C)n1`, the IC50 came to 62 nM in data set [1] and 17 nM against Aurora kinase B [2].
Take `CNc1nccc(-c2cccnc2Oc2ccc(NC(=O)c3ccccc3Nc3ccccc3)c(C)c2)n1`: the IC50 was > 1000 nM in data set [1] and 110 nM at Aurora kinase B [2].
`CNc1nccc(-c2cccnc2Oc2ccc(NC(=O)c3ccccc3Nc3ccc(F)cc3)cc2)n1` yielded a microsomal CLint at 1 µM in data set [4] of 467 µL/min/mg. In data set [5], this molecule showed a solubility (thermodynamic) of 23 µg/mL (≈ 45.4 µM). In addition, the clearance in data set [6] was 26.7 mL/min/kg.
For the molecule `CNc1nccc(-c2cccnc2Oc2ccc(Nc3nnc(-c4ccccc4)c4ccccc34)cc2)n1`, the results for the IC50 (in data set [1]; at Aurora kinase B [2]) were 149 nM and 22 nM, respectively. This molecule returned a solubility (thermodynamic) in data set [5] of 159 µg/mL (≈ 320 µM).
`CNc1nccc(-c2cccnc2Oc2ccc(NC(=O)c3cc(F)ccc3Nc3ccccc3)cc2)n1` registered a microsomal CLint at 1 µM in data set [4] of 338 µL/min/mg. The molecule also had a solubility (thermodynamic) in data set [5] of 16 µg/mL (≈ 31.6 µM). The bioavailability in data set [7] is < 1%. Moreover, the clearance in data set [6] is 14.5 mL/min/kg.
As for `CNc1nccc(-c2cccnc2Oc2ccc(NC(=O)c3ccc(Oc4ccccc4)cc3)cc2C)n1`, the IC50 at Aurora kinase B [2] is 542 nM.
On to `CNc1nccc(-c2cccnc2Oc2ccc(NC(=O)c3ccccc3Oc3ccccc3)cc2C)n1`, for which the figures for the IC50 (in data set [1]; against Aurora kinase B [2]) were 1540 nM and 56 nM, respectively.
For `CNc1nccc(-c2cccnc2Oc2ccc(NC(=O)c3cccc(Oc4ccccc4)c3)cc2C)n1`, the results for the IC50 (in data set [1]; on Aurora kinase B [2]) were 964 nM and 251 nM, respectively.
As to `CNc1nccc(-c2cccnc2Oc2ccc(NC(=O)c3ccc(Cl)cc3)cc2C)n1`, the values for the IC50 (in data set [1]; at Aurora kinase B [2]) were 2340 nM and 335 nM, respectively.
